{"source": "BindingDB's records for doi:10.1021/np800732n", "about": "(National Cancer Institute-Frederick, 2010)"}
{"target": "Transcription factor Jun (Homo sapiens, UniProt P05412)", "sequence (P05412 whole entry)": "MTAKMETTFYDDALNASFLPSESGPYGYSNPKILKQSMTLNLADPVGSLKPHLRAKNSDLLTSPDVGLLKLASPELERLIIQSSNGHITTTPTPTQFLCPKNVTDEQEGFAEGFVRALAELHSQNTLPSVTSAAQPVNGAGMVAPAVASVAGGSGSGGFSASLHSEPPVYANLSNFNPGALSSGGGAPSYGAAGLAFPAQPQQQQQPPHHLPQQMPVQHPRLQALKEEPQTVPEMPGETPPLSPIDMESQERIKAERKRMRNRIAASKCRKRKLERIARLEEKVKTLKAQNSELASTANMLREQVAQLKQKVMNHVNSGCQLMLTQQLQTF", "assay": "Inhibition of TPA-induced AP1 transfected in HEK293 cells assessed as inhibition of […] reporter activity treated 1 hr before TPA stimulation measured after 18 hrs by luciferase reporter gene assay", "procedure,_shortened": "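HEK293 cells were grown in DMEM with 10% FBS at 37 °C and 5% CO2. They were transiently transfected with a luciferase reporter (0.1 µg/well); reporters were AP-1 (four TRE consensus copies from GCN4), NF-κB (five responsive-element copies) or SRE. After 24 h, medium went to DMEM with 0.2% FBS. Cells were pretreated 1 h with compound or DMSO, then given TPA 10 ng/mL for 18 h. Firefly luciferase was read from passive-lysis lysates, TPA alone = 100%, in quadruplicate.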", "units": {"IC50": "nM"}}
{"smiles": "CC[C@](C)(O)C(=O)O[C@H]1C(=O)O[C@@H]2C[C@H]3C(C)CC(=O)C(=O)[C@]3(C)[C@H]3[C@@]4(O)OC[C@]32[C@@H]1[C@@H](C)[C@H]4O", "note": "(stereo partly drawn) [NSC-14975]", "IC50": 40}
{"smiles": "CC(C)=CC(=O)O[C@@H]1[C@H]2C(C)=C[C@H](O)[C@@H](O)[C@]2(C)[C@H]2[C@]3(O)OC[C@@]24[C@@H]1OC(=O)C[C@H]4[C@@H](C)[C@H]3O", "note": "[6R-senecionylchaparrin]", "IC50": 71}
{"smiles": "CCC(C)C(=O)O[C@H]1C(=O)O[C@@H]2C[C@H]3C(C)CC(=O)C(=O)[C@]3(C)[C@H]3[C@]4(O)OC[C@]32[C@@H]1[C@@H](C)[C@H]4O", "note": "(stereo partly drawn)", "IC50": 32}
